This data set is described as follows: Toxicity liver stage against HepG2, at 10uM. The data set is classed as cell-based. Also noted: test concentration 10 uM, cell line HepG2-A16-CD81EGFP. Particulars: human, HepG2-A16-CD81EGFP cells; read-out: INHIBITION
The essentials:
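Uninfected HepG2-A16-CD81EGFP cells, 3 × 10^3 per well, 1536-well, plated on prespotted compound at 10 μM final, parasite-free screening media added to match infected plates; puromycin 10 μM positive, DMSO 0.5% negative; run in parallel with 48 h PbLuc assay at 37 °C, 5% CO2; viability by CellTiter-Glo luminescence, normalized to controls.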
Regarding `COCc1nc(N(C)C)ncc1C(=O)OC`, the cytotoxicity at 10 µM amounted to 13.2%.

As to `O=c1[nH]c(NCCO)nc2c1C1(CCCCC1)Cc1ccccc1-2`, the cytotoxicity at 10 µM was 7.11%. To `Cc1csc(C(=O)NCCN2CCC(c3cccs3)CC2)c1` belongs 2.03%; to `Cc1oncc1C(=O)NCC1(O)CCc2ccccc2C1` (stereo not drawn), -6.29%; to `CCS(=O)(=O)NCC1OCCc2cn(CC3CCOCC3)nc21` (stereo not drawn), 2.77%. In the case of `Cc1ccc(NC(=O)Cn2cc(I)cn2)cc1C`, the cytotoxicity at 10 µM came to 5.03%. Take `COc1ccc(C2SCC(=O)Nc3ccsc32)cc1` (stereo not drawn): the cytotoxicity at 10 µM turned out to be 10.5%. In the case of `CCOC1(C)C(=O)c2ccccc2N1Nc1ccccc1C(=O)CC` (stereo not drawn) it was 12.9%. For `CCN1CCN(S(=O)(=O)c2cc(C)c(C)cc2Br)CC1`, the cytotoxicity at 10 µM was -9.74%. To `CNc1ncc(CN2CCC(CCc3ccccc3)CC2)cn1` belongs 5.19%. In the case of `Nc1cc(N2CCOCC(Cc3ccc4[nH]ccc4c3)C2)ncn1` (stereo not drawn) it was -5.69%; in that of `Cn1cncc1CN1CCCC1c1cncc(Oc2ccc(F)cc2)n1` (stereo not drawn), -17.3%; in that of `Cc1noc(C)c1-c1ccnc(C2CCNCC2)c1`, -8.41%. To `CCc1c(C)nc2cc(C3CCN(Cc4ccc(F)cc4)C3)nn2c1O` (stereo not drawn) belongs -18.6%. On to `Cc1cc(C)nc(N2CCC(c3cncc(-n4ccnc4)n3)CC2)n1`, for which the cytotoxicity at 10 µM was -8.66%. In the case of `Cc1cc(C(=O)NCCc2nc3c(s2)CCCC3)n(C)n1` it was 20.5%; in that of `CN(C)C1(C(=O)NC2CCC(Oc3ccccc3C#N)CC2)CCC1` (stereo not drawn), 9.92%. In the case of `COC(=O)CCN(C)C(=O)c1ccc(-c2cscn2)cc1` it was -7.29%; in that of `CCN(C)S(=O)(=O)N(Cc1cscn1)c1ccccc1`, -3.81%. To `CSCCC(=O)N1CCN(CC(C)O)CC1` (stereo not drawn) belongs -5.64%. `CCC1CCCN(Cc2nc3ccccc3c(=O)[nH]2)C1` (stereo not drawn): the cytotoxicity at 10 µM was -46%. As to `CC(=O)c1cccc(NC(=O)NCCc2nnc[nH]2)c1`, the cytotoxicity at 10 µM is -39.1%. To `COc1ccccc1CN(Cc1cccs1)S(=O)(=O)N(C)C(C)C` belongs -46.7%; to `Cc1ccc(CN(CC(=O)NC2CCOCC2)c2ccc(F)cc2)o1`, 1.55%. To `COc1cccc(CNCc2c(C)nc3sc(C)cn23)c1OC` belongs 32.8%. To `CC(NCCNS(=O)(=O)c1cccc(Cl)c1)C1CCOCC1` (stereo not drawn) belongs -1.6%. With `O=C(Nc1ccccn1)NC1CCN(c2ccccc2OC(F)F)C1` (stereo not drawn), the cytotoxicity at 10 µM is 11.7%. `CN1CCOC(CNCCOc2cccc(C#N)c2)C1` (stereo not drawn): the cytotoxicity at 10 µM came to 7.56%. To `CCc1ccc(C2CCCCCN2C(=O)CNC(=O)NC2CC2)o1` (stereo not drawn) belongs 0.0456%; to `CN(c1ccc(CNC(=O)c2ccc(O)nc2)cc1)C1CCCCC1`, -0.77%. Consider `CCc1cnc(CN(C)C(=O)NC2CCN(C)C2=O)s1` (stereo not drawn), for which the cytotoxicity at 10 µM is -0.786%. In the case of `Cc1nn(C)c(N(C)C)c1CNCc1cccc(Cl)c1` it was -8.27%; in that of `N#CCCN(C(=O)CN1CCCC1c1ccccc1Cl)c1ccccc1` (stereo not drawn), 8.22%; in that of `COCc1nc2cc(NCc3cc[nH]n3)ccc2o1`, 6.7%. For the molecule `Cc1nn(C)c(C)c1OCC(=O)NCC(O)Cc1ccccc1` (stereo not drawn), the cytotoxicity at 10 µM was -3.81%. To `CCN(CC)C(=O)N1CCN(C(=O)C2CCCc3[nH]ncc32)CC1` (stereo not drawn) belongs -2.3%; to `CC(NC(=O)N(C)Cc1cccc(OC(F)F)c1)c1nncn1C` (stereo not drawn), -2.69%; to `COCC(C)(C#N)NC(=O)COc1ccccc1` (stereo not drawn), 7.51%.

`CCC(NC(=O)NCc1cccc(N(C)C)n1)c1nccs1` (stereo not drawn): the cytotoxicity at 10 µM was 23.3%. In the case of `CN(CCCc1ccc(C(F)(F)F)cc1)Cc1nccn1C` it was 9.05%; in that of `O=C(c1cncc(Br)c1)N1CCCc2ccc(F)cc21`, -1.01%. Consider `CCOc1cc(CNC(C)c2sccc2C)ccn1` (stereo not drawn), for which the cytotoxicity at 10 µM was -8.14%.

As for `CC(NC(=O)NCCc1cnn(C)c1)c1ccc(Cl)s1` (stereo not drawn), the cytotoxicity at 10 µM is -2.47%.

Take `N#Cc1ccc(NC2CCN(c3ncccn3)CC2)cc1C(F)(F)F`: the cytotoxicity at 10 µM came to 27.5%. In the case of `Cc1ccc(-n2ncc(C(=O)NC3CCCCC3)c2N)cc1`, the cytotoxicity at 10 µM was -50.6%.

As to `Cc1cc(NC(=O)c2nc(N3CCCC3)ncc2Cl)nc(C(C)C)n1`, the cytotoxicity at 10 µM was found to be 69.3%. In the case of `Cc1cc(F)c(C(C(=O)O)N2CCN(Cc3ccccn3)CC2)cc1Cl` (stereo not drawn) it was 4.2%.

On to `O=C1NC2(CCN(Cc3ccccc3Cl)CC2)CC1c1ccccc1` (stereo not drawn), for which the cytotoxicity at 10 µM was -49.2%.

On to `CN1CCC(N(C)CCC(=O)N2CCC(Oc3ccc(Cl)cc3)CC2)C1` (stereo not drawn), for which the cytotoxicity at 10 µM amounted to 7.04%. Regarding `Cc1cnc(C)c(N2C[C@H]3OC(=O)N(C4CCCC4)[C@H]3C2)n1`, the cytotoxicity at 10 µM was 12.5%. In the case of `Cc1cc(NC2CCCN(Cc3ccc(F)cc3)C2)n2nc(C)cc2n1` (stereo not drawn) it was 0.0152%; in that of `c1ccc(-c2nc3c(c(NCCn4cccc4)n2)CCNCC3)nc1`, -51.9%; in that of `COc1ccc(C(=O)N2CCC3(CC2)c2ccccc2[C@@H](N)[C@@H]3O)cc1`, -3.34%. In the case of `CN(Cc1csc(-c2ccccc2)n1)C(=O)CCn1ccccc1=O`, the cytotoxicity at 10 µM is -2.84%. As for `CC(=O)N[C@@H]1Cc2ccccc2[C@H]1Nc1ccncn1`, the cytotoxicity at 10 µM was -43.6%. To `CCn1nc(CNC(=O)C2CCCN(CC(N)=O)C2)c2ccccc21` (stereo not drawn) belongs -9.65%; to `CSC(C)CCN1CCC(n2cc(C3CCCCC3)nn2)CC1` (stereo not drawn), -1.39%. To `Cc1ccsc1CN(C)Cc1ncccc1C(=O)O` belongs -2.55%; to `O=C(c1cnc2c(c1)CCC2)N1CCCC(CO)(CC2CC2)C1` (stereo not drawn), -42.1%. In the case of `Cc1ncsc1CCN(C)C(=O)CN1C(=O)OC[C@@H]1c1ccccc1` it was -51.2%.

Take `CCCc1cc(C(=O)N(C)Cc2ccc(OC)c3ncccc23)n(C)n1`: the cytotoxicity at 10 µM amounted to 37.2%. Consider `O[C@H]1Cc2ccccc2[C@H]1n1ccnc1-c1cc2n(n1)CCNC2`, for which the cytotoxicity at 10 µM is 1.58%. In the case of `CN(C)c1nc2c(c(N3CCc4ccccc4C3)n1)CCNC2` it was 10.9%.

Take `COc1cccc(CCC2CCCN(C(=O)c3ccc(OC)o3)C2)c1` (stereo not drawn): the cytotoxicity at 10 µM stood at 9.9%. To `CN(CCSc1ccccc1)C(=O)c1cn2c(n1)CNCC2` belongs -47.4%; to `N#Cc1cccc(C(=O)N2CCCC(O)(CO)CC2)c1` (stereo not drawn), 1.29%; to `NC(=O)c1cc2c(nc1Oc1ccc(CN3CCCC3)cc1F)CCC2`, -3.62%. In the case of `OCCOc1ccccc1CN1CCCC(O)(CO)C1` (stereo not drawn) it was -38.7%. To `Cc1cc(C)cc(CN2CCN(Cc3cccc(CCN)c3)CC2=O)c1` belongs -18.3%; to `Cc1nn(C)c(C)c1-c1ccnc(N(C)Cc2nc(C(C)C)no2)n1`, 20.6%; to `Cc1ccsc1CN(CCN(C)C)C(=O)C1=NNC(=O)CC1`, -13.4%.

With `CCc1nn(C)c(Cl)c1CN1CCN(c2ccc(Cl)nn2)CC1`, the cytotoxicity at 10 µM was determined as 8.01%. In the case of `CC(C)Cc1cc(C(=O)N2CCC[C@H]2C(=O)N2CCOCC2)on1` it was 6.07%.

Turning to `COc1ncc(-c2cc(NC3CCCC3)nc3[nH]ccc23)c(OC)n1`, the cytotoxicity at 10 µM came to 16.3%.

Turning to `CCCc1cc(CNC2CCN(c3nc4ccccc4s3)CC2)on1`, the cytotoxicity at 10 µM was -4.34%. To `COCc1nc2ncc3c(=O)n(-c4ccccc4OC)ccc3n2n1` belongs -8.17%; to `Nc1nc2c(c(N3CCSCC3)n1)CCN(Cc1ccccn1)CC2`, -53%; to `Cc1ccsc1-c1nnc(C2CCN(Cc3ccc(F)cc3)CC2)o1`, 4.58%. In the case of `COCCN1CCN(CCCS(=O)(=O)N(C)C)CC1C` (stereo not drawn) it was 3.54%; in that of `CC(=O)c1ccc(S(=O)(=O)NCc2cccnc2N(C)C)cc1`, 12.6%.

In the case of `CCc1nc(C(=O)N2CCCC2)nn1-c1ccccc1Cl`, the cytotoxicity at 10 µM is -3.17%. In the case of `CCOc1ccc(S(=O)(=O)NCc2cccnc2N(C)C)cc1` it was 34.7%; in that of `CCc1nc(CN(C)C2CCN(Cc3cnc(C)cn3)C2)no1` (stereo not drawn), 4.23%. In the case of `Cc1nccn1CC1CCCN1CCCc1nc(-c2cccs2)no1` (stereo not drawn) it was -1.84%; in that of `CCc1ccc(CN2CCCCC2c2n[nH]cc2-c2cc(C)no2)cc1` (stereo not drawn), 35%; in that of `Clc1ccc(C2(CNC3=NCCN3)CCCC2)cc1`, 14.4%.

Turning to `O=S(=O)(c1cccs1)N1Cc2nc(CN3CCCC3)oc2C1`, the cytotoxicity at 10 µM was -118%. In the case of `COc1cccc(-c2noc(C3CCN(CC4CCCCC4)C3)n2)c1` (stereo not drawn), the cytotoxicity at 10 µM was -3.44%. Turning to `CNC(=O)COC1COC2(CCN(Cc3cccnc3)CC2)C1` (stereo not drawn), the cytotoxicity at 10 µM was found to be 6.53%. In the case of `Cc1ccc2c(c1)C1(CCNCC1)CC2NC1CC1` (stereo not drawn) it was -117%. In the case of `O=C(Cc1ccccn1)N1CCN2C[C@H](Oc3cncnc3)C[C@H]2C1` it was -73%; in that of `Cc1cc(CN2CCc3c(CNc4ncccn4)cncc3C2)oc1C`, -82.6%. In the case of `Cc1noc(C)c1CN1CCc2ncnc(-c3ccc(F)cc3)c2CC1` it was -100%.

On to `Cn1cc(CN2C[C@H]3CCC[C@@]3(COc3ccccn3)C2)cn1`, for which the cytotoxicity at 10 µM was -107%. To `O=C(N1CCCC1)N1CCOCC2(CCN(Cc3cccs3)C2)C1` (stereo not drawn) belongs -3.85%.

As for `COc1cc2c(cc1CNCc1ccnc(-n3cccn3)c1)OC(C)C2` (stereo not drawn), the cytotoxicity at 10 µM is 11.2%. To `COc1cc(CNC(C)c2ccc(F)c(F)c2)cc2c1OCCO2` (stereo not drawn) belongs -1.58%. Consider `CC1(C)[C@@H]2CC=C(CN3CCCn4nc(C(=O)NCCO)cc4C3)[C@H]1C2`, for which the cytotoxicity at 10 µM was -40.3%.

Source of the values: ChEMBL document CHEMBL4513216, “Probing the Open Global Health Chemical Diversity Library for Multistage-Active Starting Points for Next-Generation Antimalarials” (ACS Infect Dis, 2020).
